Hck-Nef inh = inhibitors of human Hck kinase activated by Nef; 0.68% of 220,000 active; AID 463187; P08631; Recombinant Hck-YEEI plus Nef, Z-Lyte FRET kinase assay; inhibition, % at 20 µM;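 active = Hck-Nef kinase inhibition above about 50%, limit read from the data; inactive = inhibition below that limit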;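 note: 0% = DMSO with Hck plus Nef and 100% = Hck alone without Nef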
RanGTP-Impb inh = inhibitors of RanGTP-importin-beta interaction, primary screen, biochemical, FRET, CFP-Ran, YFP-importin-beta, homogeneous. cell-free CFP-Ran/YFP-importin-beta FRET ratio. inhibition, % (test concentration not listed). 1.1% of 300,000 active. AID 2216;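 active = more than half of the replicate wells show a fall in the fluorescence ratio signal beyond about 16%, limit read from the data, passing the limit was not always enough; inconclusive = exactly half of the replicate wells pass the set limit; inactive = fewer than half of replicates pass the limit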;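 note: 0% = DMSO wells and 100% = Ran loaded with GDP instead of GTP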
Pemphigus Ab inh = inhibitors of pemphigus antibody binding to human desmoglein-3 | P32926 | DSG3-coupled beads, scFv-anti-DSG3-GFP binding, flow cytometry; hits give low values | binding (percent of control), % at 10 µM | 0.48% of 310,000 active | AID 588358;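 active = binding more than 3 SD below its plate's average and above zero; inconclusive = below that plate limit but binding exactly zero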;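 note: hits lower antibody fragment binding to DSG3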
Target sequence (P32926 whole entry, looked up, the tested form may be a part): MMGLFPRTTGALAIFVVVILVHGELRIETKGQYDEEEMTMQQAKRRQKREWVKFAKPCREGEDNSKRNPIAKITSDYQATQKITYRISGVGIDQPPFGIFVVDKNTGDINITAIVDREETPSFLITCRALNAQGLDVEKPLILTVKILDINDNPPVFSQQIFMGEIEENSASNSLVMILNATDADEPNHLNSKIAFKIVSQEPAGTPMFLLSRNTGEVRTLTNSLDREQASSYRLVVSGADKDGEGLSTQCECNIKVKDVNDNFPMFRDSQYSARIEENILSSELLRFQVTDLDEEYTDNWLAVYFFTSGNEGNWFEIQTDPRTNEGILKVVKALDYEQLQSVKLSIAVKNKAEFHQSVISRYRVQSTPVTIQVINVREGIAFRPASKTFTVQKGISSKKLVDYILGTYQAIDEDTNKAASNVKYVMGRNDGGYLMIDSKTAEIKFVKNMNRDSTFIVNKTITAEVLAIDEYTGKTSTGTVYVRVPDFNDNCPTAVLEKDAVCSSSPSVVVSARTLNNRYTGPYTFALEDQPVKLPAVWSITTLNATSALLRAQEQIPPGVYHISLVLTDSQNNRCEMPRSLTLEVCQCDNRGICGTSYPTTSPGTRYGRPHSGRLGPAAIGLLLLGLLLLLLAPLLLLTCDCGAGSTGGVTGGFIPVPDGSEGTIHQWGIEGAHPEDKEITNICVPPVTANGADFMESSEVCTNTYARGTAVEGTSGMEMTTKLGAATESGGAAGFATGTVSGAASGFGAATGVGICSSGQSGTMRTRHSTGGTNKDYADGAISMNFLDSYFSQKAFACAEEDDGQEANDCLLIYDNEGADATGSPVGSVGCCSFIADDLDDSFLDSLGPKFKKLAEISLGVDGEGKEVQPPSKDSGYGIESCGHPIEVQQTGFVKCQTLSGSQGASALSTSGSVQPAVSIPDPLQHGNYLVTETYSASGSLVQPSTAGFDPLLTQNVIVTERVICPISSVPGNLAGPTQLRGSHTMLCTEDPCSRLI
Runt-CBFb FRET = Runt domain-CBFb interaction inhibition; inhibition, % at 20 µM; Cerulean-Runt/Venus-CBFb FRET ratio 530/480, 1 h; 0.46% of 220,000 active;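 active = inhibition over about 50% at 20 µM in the single-dose screen, limit read from the data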;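 note: 0% = DMSO wells and 100% = excess unlabeled CBFb competitor control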
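Assay system: Cerulean-Runt domain / Medium: Tris 50 mM pH 7.5, KCl, K2SO4, 0.01% BSA / Timing: protein complex preformed 1 h, compound exposure 1 h, room temperature, dark / Measured by: FRET, excitation 422 nm, emission at 530 and 480 nm / Evaluation: loss of energy transfer signal / Control set: 5 µM unlabeled CBFb as full-inhibition high control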
Runt-SMMHC FRET = Runt domain-CBFb-SMMHC interaction inhibition | Q01196+Q13951 | Cerulean-Runt/Venus-CBFb-SMMHC FRET ratio 530/480, 1 h | inhibition, % at 20 µM | 0.74% of 220,000 active | AID 1434;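 active = mean inhibition across duplicate retests at 20 µM reaching about 50%, limit read from the data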;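 note: 0% = DMSO wells and 100% = wells with excess untagged CBFb-SMMHC; inhibitors lower the FRET ratio by blocking Runt binding to CBFb-SMMHC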
p-CIP stab down = compounds decreasing mouse p/CIP protein stability. AID 1984. 0.01% of 290,000 active. F442A p/CIP-EGFP cells, EGFP fluorescence, 16 h. decrease of EGFP signal, % at 10 µM;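 active = EGFP signal decrease of at least 30% at 10 µM or well 3 SD below plate mean, unless failing retest; inactive = the rest, including hits failing retest or dose response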
An asterisk follows results filed as active; ? = inconclusive; · = not tested or not shown. Rows were chosen to be rich in hits. Some 2.1% of all compounds tested hit in one or more screens of this group.

SMILES | Hck-Nef inh | RanGTP-Impb inh | Pemphigus Ab inh | Runt-CBFb FRET | Runt-SMMHC FRET | p-CIP stab down
COC(=O)CSc1nc(N2CCOCC2)c2c(c1C#N)CC(C)(C)N(C)C2 | 0.8 | 17.6* | 100.3 | 18.7 | 56.2* | -3.2
Cc1cc(C)n(C(N)=NC(=O)c2ccc([N+](=O)[O-])cc2)n1 | 14.5 | 6.1 | 95.3 | 1.3 | -0.7 | 42.2*
Nc1ccc2nc(-c3cccc(-c4nc5ccc(N)cc5[nH]4)c3)[nH]c2c1 | · | 9.3 | 72.8* | · | · | -6.8
Cc1ccc(S(=O)(=O)N2CCN(C(=O)Cn3cnc4c3c(=O)n(C)c(=O)n4C)CC2)cc1C | · | · | 103.3 | · | · | ·
S=C(Nc1ccccc1)N1CCC(Cc2ccccc2)CC1 | · | -3.5 | 100.2 | · | · | -6.9
COc1ccc(C2C(C#N)=C(C)NC3=C2C(=O)CC(C)(C)C3)cc1 (configuration not stated) | 17.6 | -2.0 | 98.5 | 16.8 | 39.9 | -2.9
NC(=O)c1ccccc1N/C=C/C(=O)c1ccco1 | 0.4 | -21.2 | 95.5 | 4.5 | 16.5 | -4.2
COc1c(C(CC(C)C)OC(C)=O)ccc2c1C(=O)OCc1cc(C)cc(O)c1O2 (configuration not stated) | 24.2 | 4.7 | 99.0 | 3.7 | 1.3 | -5.1
COc1ccccc1CNC(=O)Cn1cc([N+](=O)[O-])ccc1=O | · | -0.3 | 113.3 | · | · | 10.6
CN1C2=C(C(=O)CC(C)(C)C2)C(c2cccs2)C2=C1CC(C)(C)CC2=O | · | 60.5* | 113.4 | · | · | ·
CCN(CC)CCN1C(=O)C(O)=C(C(=O)c2cccs2)C1c1ccc(C)o1 (configuration not stated) | 3.5 | -1.9 | 83.9 | 0.3 | -2.0 | -14.0
C1=C(c2ccccc2)Nc2ncnn2C1c1ccccc1 (configuration not stated) | · | -14.0 | 68.7* | · | · | ·
COc1ccc(C(=O)NNC2=CC(=O)CC(C)(C)C2)cc1OC | 6.6 | 26.2* | 104.6 | 4.3 | 2.5 | -20.4
NS(=O)(=O)c1ccc(NC(=O)CCc2ccccc2)cc1 | 5.1 | 0.7 | 106.8* | 0.5 | 0.0 | 0.4
COc1ccccc1C(=O)Nc1c2c(nn1-c1cccc(C)c1C)CS(=O)(=O)C2 | 0.1 | -3.1 | 32.2* | 2.3 | 3.6 | -3.6
Cc1cc([N+](=O)[O-])nn1CC(=O)NCc1nc2ccccc2[nH]1 | 25.5 | 173.6* | 108.7 | 1.0 | -0.5 | 2.3
NC(=O)Cc1nc(-c2ccc(F)cc2)cs1 | 19.0 | -2.2 | · | -0.2 | -2.1 | 6.9
Clc1ccccc1-c1ncc2ccccn12 | 1.9 | 1.2 | 107.1 | 0.6 | 9.6 | -2.8
Cn1c(C(=O)NCc2ccccn2)cc2c(=O)n3ccccc3nc21 | 42.6 | 9.1 | 100.6 | 27.1 | 96.6* | 0.7
Clc1ccc(-c2ccc(C=Nc3ccc(N4CCOCC4)cc3)o2)cc1 | 8.4 | 5.5 | 99.0 | -1.7 | -12.6 | -10.5
CC1=[N+](CC(=O)c2ccccc2)CCn2cccc21 | 19.1 | 19.7* | · | -16.3 | -39.0 | -8.3
OCC[C@@H]1C[C@H](O)[C@@H](O)[C@]2(CCc3ccccc3CO2)O1 | · | ? | 99.5 | · | · | -2.9
CCOC(=O)CNS(=O)(=O)c1ccc2c3c(cccc13)C(=O)N2CC | -52.8 | 21.3* | 111.9 | 0.5 | 86.5* | -0.6
Oc1ccccc1C=NCCN1CCN(CCN=Cc2ccccc2O)C1c1ccccc1O (configuration not stated) | · | · | 116.8 | · | · | ·
CCOc1ccc(C(Nc2cccnc2)c2cc(Cl)c3cccnc3c2O)cc1 (configuration not stated) | 51.0* | · | 100.8 | 33.2 | 21.3 | -7.8
SMILES | Hck-Nef inh | RanGTP-Impb inh | Pemphigus Ab inh | Runt-CBFb FRET | Runt-SMMHC FRET | p-CIP stab down
Cn1nc(N)c2ncc(-c3ccc(Cl)cc3)nc21 | · | · | 106.5 | · | · | ·
Cc1cnc(C(=O)Nc2ccc(S(=O)(=O)NCC(C)C)cc2)cn1 | 17.6 | ? | 103.0 | · | · | -10.1
CC(C)c1[nH]nc2c1C1(CCN(Cc3ccccc3)CC1)C(C#N)=C(N)O2 | 1.4 | 20.6* | · | 49.7 | 59.1* | -24.2
C=CCc1ccccc1OCC(=O)O | 9.4 | 2.5 | 95.9 | 2.0 | -8.2 | -3.8
Cc1cc(C)n(C(N)=NC(=O)c2ccccc2)n1 | · | · | 100.3 | · | · | ·
O=S1(=O)CCC(NC(=S)N2CCOCC2)C1 (configuration not stated) | 5.7 | 2.7 | 97.3 | 0.3 | 1.9 | -35.6
COc1ccc2nc3cc([N+](=O)[O-])ccc3c(NNc3ccc([N+](=O)[O-])cc3)c2c1 | · | · | 81.1 | · | · | ·
CN1CCc2nc(NC(=O)c3cccc(S(=O)(=O)N4CCc5ccccc54)c3)sc2C1 | 2.5 | 48.1* | 98.4 | 44.7 | 84.5* | -4.5
c1ccc(-c2cn3nc4c(nc3n2)CCCC4)cc1 | 9.0 | 82.8* | 106.1 | 1.5 | -4.0 | 2.9
Oc1nc(Nc2ccccc2)sc1/C=C1\C=Nc2ccccc21 | 16.6 | 21.1* | 85.8 | -7.9 | -3.1 | -16.7
COCC(=O)N1CCC(Oc2ccc(C(=O)NC(C)c3nc(C)sc3C)cc2)CC1 (configuration not stated) | · | -0.3 | · | · | · | -8.4
CC(=O)Nc1ccc(S(=O)(=O)N2CCC(c3nc4c(nnn4Cc4ccccc4Cl)c(=O)[nH]3)CC2)cc1 | · | 0.8 | 106.4 | · | · | 3.9
CC(C)CCNc1ncnc2c1nnn2Cc1ccccc1Cl | -10.1 | ? | 83.9* | -1.1 | -0.3 | -5.1
O=C(NC(=S)NCc1ccccc1)C1CC1 | -2.0 | -4.1 | 24.8* | -0.5 | -1.1 | -4.9
Cc1ccc(CNc2ccc3c(c2)ncn3C)cc1 | 1.4 | 15.8* | · | 21.0 | 7.0 | 4.5
N#CCc1nc(-c2cc3ccccc3oc2=O)cs1 | 19.9 | 176.7* | 92.6 | 2.7 | -0.5 | -11.8
CCN(CC)CCCC(C)Nc1c2ccc(Cl)cc2nc2ccc(OC)cc12 (configuration not stated) | · | · | · | 12.5 | 85.4* | -106.6
Clc1ccc(-c2ccc(C=Nc3ccc(N4CCOCC4)cc3)o2)c(Cl)c1 | 8.2 | -0.6 | 26.7* | -1.3 | -2.2 | 2.6
O=CN(/C=C1\Sc2ccccc2C1=O)Cc1ccccc1 | 15.2 | ? | 100.0 | 37.1 | 66.8* | -3.7
CCCCOC(=O)c1ccc(-c2ccc(/C=N/NC(=S)NCC)o2)cc1 | 2.4 | 43.5* | 102.7 | 3.4 | 8.9 | -13.2
Cc1[nH]nc2c1C1(CCN(Cc3ccccc3)CC1)C(C#N)=C(N)O2 | 11.3 | ? | 94.1 | 7.9 | 36.3 | -8.7

Screening data as filed in PubChem.
